Screening data: PubChem BioAssay, several laboratories
RORA act – RORA (human) activation | 65,000 compounds, 1.5% hits | P35398 | CHO-K1 Gal4-RORA LBD luciferase reporter, luminescence; percent increase over mock-subtracted basal signal | activation, % at 10 µM;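 active means activation above the mean of all tested compounds plus 3 SD, cut at about 49% in these data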;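 further: 0% = DMSO-treated RORA cells and 100% = added signal equal to DMSO minus mock-transfected cells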
M1 ag – activates the M1 muscarinic receptor; CHO-M1 cells, Fluo-4 calcium fluorescence, agonist mode; hits give high values; B-score at 10 µM; 64,000 compounds, 3% hits; AID 626;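 active means fluorescence rise, raw or as B-score row- and column-corrected plate score, outside the 99.7% band of its plate's samples, either direction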
MT1-MMP txn act – MT1-MMP promoter transcription activation; 86,000 compounds, 0.16% hits; activation factor at 10 µM; AID 750; HT1080 MT1-MMP promoter luciferase reporter, luminescence, overnight; hits give high values;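 active means activation factor of at least 2 for MT1-MMP transcription at 10 µM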
SF1 activator – activators of human nuclear receptor SF-1. Q13285. CHO-K1 Gal4-SF-1 LBD luciferase reporter; % increase over DMSO SF-1-specific signal. activation, % at 10 µM. 65,000 compounds, 1.9% hits;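 active means activation above the mean activation of all tested compounds plus 3 SD, cut at about 50% in these data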
Target sequence (Q13285 whole entry, looked up, the tested form may be a part): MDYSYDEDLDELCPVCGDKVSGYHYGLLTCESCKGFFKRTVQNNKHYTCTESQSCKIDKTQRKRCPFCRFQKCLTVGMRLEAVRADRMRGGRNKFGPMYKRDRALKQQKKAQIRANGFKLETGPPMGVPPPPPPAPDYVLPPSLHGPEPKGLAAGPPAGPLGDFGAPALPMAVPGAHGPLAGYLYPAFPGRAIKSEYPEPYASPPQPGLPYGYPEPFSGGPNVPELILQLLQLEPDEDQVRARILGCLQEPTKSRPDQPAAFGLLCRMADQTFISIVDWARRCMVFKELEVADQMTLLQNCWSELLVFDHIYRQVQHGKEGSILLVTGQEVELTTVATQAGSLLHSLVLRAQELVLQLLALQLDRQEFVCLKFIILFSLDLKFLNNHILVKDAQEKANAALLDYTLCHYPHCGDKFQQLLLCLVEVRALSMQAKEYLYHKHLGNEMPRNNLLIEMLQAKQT
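Material: CHO-K1 cells with Gal4–hSF-1 LBD chimera plus Gal4-driven luciferase / Input: 4,000 CHO-K1 cells per well / Incubation: compound exposure 20 h at 37 °C / Signal: luminescence read 15 min after SteadyLite luciferase reagent, after room-temperature equilibration / Read-out: percent activation versus DMSO / Benchmarks: DMSO negative control and −SF1 background wells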
M1 antagonist – M1 muscarinic receptor (rat) antagonism; P08482; CHO-M1 cells, Fluo-4 calcium, ACh EC80 antagonist mode; hits give low values; B-score at 10 µM; 64,000 compounds, 3.4% hits;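 active means calcium fluorescence response, raw or row-and-column corrected B-score, differing from the plate sample mean either way at a set confidence level, mostly lower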
M1 ag confirm – rat M1 muscarinic agonism, confirmation; 1,700 compounds, 19% hits; shares compounds with M1 ag; AID 1488; CHO-M1 cells, Fluo-4 calcium fluorescence, agonist mode; actives lie on both sides; fluorescence change (max-min) at 10 µM;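 active means fluorescence change differs from the solvent-only DMSO control mean at a set confidence level in both duplicate runs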;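 further: an EC20 dose of acetylcholine follows compound addition during the same imaging run; raw fluorescence intensity difference in instrument units with no normalization to controls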
M4 agonist ctr – rat M4 muscarinic agonism, M1 counter-screen; shares compounds with M1 ag; CHO M4/Gqi5 cells, Fluo-4 calcium fluorescence, agonist mode; actives lie on both sides; fluorescence change (max-min) at 10 µM; 1,700 compounds, 9% hits; AID 1741;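 active means fluorescence change differing from the plate's solvent-only control wells at 99.7% confidence in both duplicates, whether higher or lower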
M1 antag confirm – M1 muscarinic receptor (rat) antagonism, confirmed | shares compounds with M1 antagonist | CHO-M1 cells, Fluo-4 calcium, ACh EC80 antagonism; hits give low values | calcium response (max-min fluorescence) at 10 µM | 1,700 compounds, 43% hits;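 active means calcium response below the same-plate mean of wells given acetylcholine alone at its 80%-effect dose, minus 3 SD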;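 further: raw fluorescence intensity difference in arbitrary instrument units and not normalized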
mGluR4 antag – mGluR4 (human) activity, M1 antagonist secondary assay; shares compounds with M1 antagonist; CHO-mGluR4 calcium flux, Fluo-4 fluorescence, glutamate EC80; hits give low values; fluorescence response (max-min) at 10 µM; 1,700 compounds, 0.9% hits; AID 678;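 active means fluorescence response below the plate's average for near-maximal glutamate wells, less 3 SD of those wells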;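 further: raw unnormalized fluorescence span taken in the window right after glutamate addition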
* hit, by the source's call; ? = inconclusive; . = not tested or not shown. Sampled rows, rich in hits. Any-hit rate of the full collection: about 6.3%.

SMILES | RORA act | M1 ag | MT1-MMP txn act | SF1 activator | M1 antagonist | M1 antag confirm | mGluR4 antag | others
O=C(Nc1ccc(S(=O)(=O)N2CCCCC2)cc1)c1ccccc1Cl | . | . | 1 | . | . | . | .
O=c1cc(NCc2ccccc2)nc2n1CCCS2 | -4 | 0.074 | 1.1 | 1 | -0.033 | . | .
CCN(CC)c1ccc(NC(=O)OC)cc1 | . | . | 1 | . | . | . | .
CC(C)(O)C#CC#CCN1CCOCC1 | 13 | -0.88 | 1.2 | -9 | -1.1* | 637 | 191
CCOC(=O)CSc1nnc(CSc2nc3sc4c(c3c(=O)[nH]2)CCCC4)n1-c1ccccc1 | . | . | 1 | . | . | . | .
Clc1ccc(NC2=NCCCCC2)cc1 | -16 | 0.37 | 1.1 | -10 | -0.00056 | . | .
O=C(CCCc1nc(-c2ccc(Cl)cc2)no1)N1CCOCC1 | 3 | -2.5* | 1 | 5 | -0.65 | . | . | M1 ag confirm=?;M4 agonist ctr=-90*
O=C(C1c2ccccc2Oc2ccccc21)N1CCN(c2ccc(Cl)cc2)CC1 | . | . | 1.2 | . | . | . | .
CCN1CCc2nc(SCC(=O)Nc3ccc(OC)cc3)c(C#N)cc2C1 | -7 | -0.046 | 1.1 | -5 | -0.73* | 511 | 219
O=C(c1cc2nc3c(c(C(F)(F)F)n2n1)CCc1ccccc1-3)N1CCN2CCCC2C1 (configuration not stated) | -5 | -1.4 | 1 | -10 | -3.1* | 343* | 197
N#CCCn1c(SCC(=O)N2CCN(S(=O)(=O)c3ccccc3)CC2)nc2ccccc21 | 4 | -2.1 | 1.1 | -8 | -10* | 199* | 227
N#Cc1ccc(C23CC4(C2)[C@H](CN(Cc2cccnc2)[C@@H]4c2ccccc2)C3c2ccccc2)cc1 (some centres not stated) | . | . | 1.1 | . | . | . | .
C=CCNc1ncnc2c1[nH]c1ccc(C)cc12 | 24 | 4.2* | 1.3 | 19 | -0.47 | . | . | M1 ag confirm=18;M4 agonist ctr=-22
C=C(C)C1Cc2c(C)nn(-c3cc(C)c4ccccc4n3)c2C1 (configuration not stated) | . | . | 1.2 | . | . | . | .
CC1CCCCN1CCNC(=O)c1cc2c(=O)n(C)c3ccccc3c2n1C (configuration not stated) | 7 | -2.7* | 1.1 | 16 | -4.2* | 419* | 254 | M1 ag confirm=-17;M4 agonist ctr=-25
CCN(CC)CCCNC(=O)c1cc(-c2ccc(Cl)c(Cl)c2)on1 | 2 | -0.87 | 1.1 | 0 | -3* | 474* | 176
CCn1cc(C2=NC(C(C)C)CO2)c2ccccc21 (configuration not stated) | -4 | -0.76 | 1.3 | 12 | -6.5* | 412* | 270
CCOC(=O)c1sc2nc(N3CCOCC3)c3c(c2c1N)CCCC3 | -5 | -0.057 | 1 | -7 | 0.76 | . | .
Cc1ccc(C)c(N2CCN(S(=O)(=O)c3ccc4c(c3)OCCO4)CC2)c1 | 2 | -0.13 | 1.1 | 1 | -1* | 641 | 235
Cc1ccc(-c2nnc(-c3cccc(Br)c3)o2)cc1 | 18 | 0.72 | 1.8 | 40 | -0.01 | . | .
CCOc1nc(Nc2ccc(OC)c(Cl)c2)nc(N2CCN(c3ccc(OC)cc3)CC2)n1 | . | . | 1.1 | . | . | . | .
CCOc1ccc(NC(=O)CC2CC(C)(C)OC2=O)cc1 (configuration not stated) | -3 | 12* | 1.2 | 3 | 0.23 | . | . | M1 ag confirm=-23;M4 agonist ctr=?
O=C(Oc1ccc(OC(=O)N2CCCCC2)cc1)c1ccccc1 | 2 | -0.083 | 1.4 | 7 | -2.9* | 237* | 293
COc1ccc(C2=NCC(CSc3nnc(-c4ccc5c(c4)OCO5)o3)S2)cc1 (configuration not stated) | 12 | -0.064 | 1.2 | 4 | -0.088 | . | .
COC(=O)c1ccccc1OC(=O)c1ccc(Br)o1 | -10 | 0.86 | 1 | -6 | -4.5* | 518 | 179
SMILES | RORA act | M1 ag | MT1-MMP txn act | SF1 activator | M1 antagonist | M1 antag confirm | mGluR4 antag | others
CC(Cc1cccs1)NC(=O)Nc1ccccc1 (configuration not stated) | 7 | 0.13 | 1.4 | 22 | -3.2* | 588 | 188
CC1CN(C(=O)CCN2C(=O)c3ccccc3C2=O)CC(C)O1 (configuration not stated) | . | . | 1.2 | . | . | . | .
COC(=O)c1cc2nc(-c3ccc(OC)cc3)cc(C(F)(F)F)n2n1 | -1 | -1.4 | 1.1 | -11 | 0.91 | . | .
C=C(C)c1cccc(C(C)(C)NC(=O)N2CCN(CC(N)=O)CC2)c1 | -15 | -1.2 | 1.1 | -4 | 0.41 | . | .
COc1ccccc1-c1nnc(NC(=O)C(C)C)s1 | 14 | -0.14 | 1.1 | 12 | 1.2 | . | .
CCOCCCn1c(=S)[nH]c2cc(C(=O)NCCN(CC)CC)ccc2c1=O | 1 | 0.12 | 1.2 | 13 | -8.8* | 538 | 204
CCCOc1ccc2ccccc2c1/C=N/n1c(C)nnc1-n1nc(C)cc1C | 21 | 3.4* | 0.5 | 31 | -0.5 | . | . | M1 ag confirm=?;M4 agonist ctr=-38
CN(C)c1ccc(-c2nnn(Cc3ccccc3Br)n2)cc1 | 39 | -0.16 | 1.3 | 3 | 0.47 | . | .
O=C(NCC1c2ccccc2CCN1C(=O)CN1C(=O)c2ccccc2C1=O)C1CCCCC1 (configuration not stated) | . | . | 1.2 | . | . | . | .
O=C(NC1CCCCC1)c1sc(=S)n2c1[nH]c(=O)c1ccccc12 | 5 | 2.6 | 1 | -11 | -1.8* | 529 | 243
CCOC(=O)CSc1nnc(CNC(=O)c2ccc(S(=O)(=O)N3CCCC3)cc2)n1C | -6 | 1.3 | 1 | -1 | -1.2* | 426 | 204
COC(=O)[C@@]1(Cc2ccc(OC)cc2)[C@H]2c3cc(C(=O)N4CCCC4)n(CCc4ccccn4)c3C[C@H]2CN1C(=O)c1ccccc1 | . | . | 1.1 | . | . | . | .
CCOc1ccc(N=Cc2c(O)cc(C)oc2=O)cc1 | -10 | -3.4* | 1 | -4 | -10* | 688 | 203 | M1 ag confirm=-13;M4 agonist ctr=?
CCOC(=O)N1CCN(C(=O)CN(c2cccc(C(F)(F)F)c2)S(=O)(=O)c2ccccc2)CC1 | 7 | 0.38 | 1.1 | -7 | 0.71 | . | .
CC(OC(=O)c1ccccc1NCc1ccco1)C(=O)Nc1ncc(Cl)cc1Cl (configuration not stated) | -19 | 0.64 | 0.9 | -11 | -0.29 | . | .
CSc1ccc(S(=O)(=O)Nc2c(C)cccc2C)cc1 | -10 | 0.034 | 1 | -5 | -0.19 | . | .
COc1ccc(NC(=O)COc2ccccc2C#N)c(S(=O)(=O)N2CCCCC2)c1 | -6 | 4.4* | 1.1 | 2 | -1.6 | . | . | M1 ag confirm=-16;M4 agonist ctr=-26
